M1 antag: blocks the rat M1 muscarinic receptor response to acetylcholine | P08482 | CHO-M1 cells, Fluo-4 calcium, ACh EC80 antagonist mode; hits give low values | B-score at 10 µM | actives 3.4% (n = 64,000) | AID 628;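 active = calcium fluorescence response, raw or row-and-column corrected B-score, differing from the plate sample mean either way at a set confidence level, mostly lower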
DUSP1 inh: inhibitors of human MKP-1 phosphatase; actives 0.15% (n = 65,000); P28562; recombinant MKP-1, OMFP hydrolysis fluorescence; inhibition, %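 (compounds tested at a single concentration somewhere between 10 and 100 µM)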; AID 374;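 active = inhibition above about 50%, limit read from the data; inconclusive = inhibition over screen mean plus 3 SD, below that limit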;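 also: 0% = DMSO max control wells and 100% = wells with enzyme stopped by NaOH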
HEK293 NFkB inh: lowers PMA/ionomycin-induced NF-kB signal in HEK293 cells. HEK-293 NF-kB luciferase reporter, luminescence. inhibition, % at 3 µM. actives 0.21% (n = 62,000). AID 465;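 active = inhibition above the mean of all tested compounds plus 3 SD, cut at about 40% in these data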;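 also: 0% = stimulated DMSO wells and 100% = 10 µM reference inhibitor 5653914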
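Material: HEK-293 cells with stable firefly luciferase reporter driven by four HIV NF-kB elements / Also added: PMA plus ionomycin mix as NF-kB-activating stimulus / Compound dosing: 3 µM once, 0.30% DMSO / Times: 1 h pretreatment, 16 h stimulation, 37 °C / Signal: luminescence / Evaluation: per-plate % inhibition versus controls / Benchmarks: DMSO and 10 µM reference inhibitor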
HER2 expr 66K: lowers expression of human Her2 kinase; P04626; SKBR-3 HER2 protein level, AlphaScreen, 18-24 h; hits give low values; HER2 level % of control, % at 10 µM; actives 0.69% (n = 65,000);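 active = HER2 level under 5% of the carrier-only control; inconclusive = no clear call, values can overlap the other calls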;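 also: 100% = DMSO carrier and 0% = 500 nM PU-H71 HSP90 inhibitor; lower value means stronger loss of Her2 protein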
M1 agonist: M1 muscarinic receptor agonism; CHO-M1 cells, Fluo-4 calcium fluorescence, agonist mode; hits give high values; B-score at 10 µM; actives 3% (n = 64,000); AID 626;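 active = fluorescence rise, raw or as B-score row- and column-corrected plate score, outside the 99.7% band of its plate's samples, either direction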
Cdc25B block: inhibitors of human Cdc25B phosphatase; P30305; recombinant Cdc25B, OMFP fluorescence Ex485/Em525; inhibition, %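 (compounds tested at 10 µM final in the well)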; actives 0.1% (n = 65,000); AID 368; in the data active = inhibition above about 50%
Target sequence (P30305 whole entry, looked up): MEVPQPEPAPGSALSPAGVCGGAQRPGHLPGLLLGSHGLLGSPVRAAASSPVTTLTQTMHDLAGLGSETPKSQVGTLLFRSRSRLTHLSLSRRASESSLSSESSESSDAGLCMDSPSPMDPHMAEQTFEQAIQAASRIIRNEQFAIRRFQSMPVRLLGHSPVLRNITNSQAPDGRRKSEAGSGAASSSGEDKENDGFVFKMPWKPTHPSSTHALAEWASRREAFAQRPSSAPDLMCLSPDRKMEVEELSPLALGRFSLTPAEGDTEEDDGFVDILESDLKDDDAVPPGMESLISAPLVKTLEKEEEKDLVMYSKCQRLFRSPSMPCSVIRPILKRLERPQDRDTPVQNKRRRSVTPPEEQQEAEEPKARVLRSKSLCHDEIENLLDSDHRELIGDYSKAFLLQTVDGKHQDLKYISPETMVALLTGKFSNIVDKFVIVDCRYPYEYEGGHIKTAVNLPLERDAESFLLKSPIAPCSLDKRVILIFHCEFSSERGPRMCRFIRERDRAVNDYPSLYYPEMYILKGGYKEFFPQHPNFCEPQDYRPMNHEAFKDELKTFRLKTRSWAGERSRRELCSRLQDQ
M1 agonist conf: confirmation of rat M1 muscarinic receptor agonists | shares compounds with M1 agonist | CHO-M1 cells, Fluo-4 calcium fluorescence, agonist mode; actives lie on both sides | fluorescence change (max-min) at 10 µM | actives 19% (n = 1,700);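 active = fluorescence change differs from the solvent-only DMSO control mean at a set confidence level in both duplicate runs; inconclusive = differs from solvent-only control mean in just one of two runs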;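 also: an EC20 dose of acetylcholine follows compound addition during the same imaging run; raw fluorescence intensity difference in instrument units with no normalization to controls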
M4 ag counter: rat M4 muscarinic agonism, M1 counter-screen; shares compounds with M1 agonist; CHO M4/Gqi5 cells, Fluo-4 calcium fluorescence, agonist mode; actives lie on both sides; AID 1741; fluorescence change (max-min) at 10 µM; actives 9% (n = 1,700);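 active = fluorescence change differing from the plate's solvent-only control wells at 99.7% confidence in both duplicates, whether higher or lower; inconclusive = differs from solvent controls in only one of two duplicates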
An asterisk follows results filed as active; ? = inconclusive; · = not tested or not shown. Compounds with a hit are over-represented: about 6.8% of the library has one in this group of screens.

SMILES	M1 antag	DUSP1 inh	HEK293 NFkB inh	HER2 expr 66K	M1 agonist	Cdc25B block	M1 agonist conf	M4 ag counter
Cc1ccc2nc(NC3=NCN(Cc4ccccc4)CN3)nc(C)c2c1	-0.941	18.5	16.9	93.4	0.145	2.6	·	·
CCC(CC)C(=O)NCc1ccccc1Cl	0.031	-2.0	-8.8	90.5	0.0328	3.7	·	·
COc1ccc(NC2=NC3(CCCCC3)N=C(N)N2)cc1	-0.0225	3.2	2.8	70.9	0.366	6.6	·	·
COC(=O)CN1CCN(C(c2ccccc2)c2ccccc2)CC1	-0.593	-0.7	2.1	104.5	-0.0408	-8.5	·	·
O=C(NCC1COc2ccccc2O1)C1CCCN(S(=O)(=O)c2cccc3nsnc23)C1 (configuration not stated)	-0.132	26.1	35.0	83.2	3.17*	15.5	?	-61.6
CCOc1ccc(CCNC(=O)c2oc3c(c2C)-c2[nH]ncc2CC3)cc1OCC	-0.0157	14.3	4.7	60.5	3.24*	-11.2	-23.5*	-73.8*
COc1ccccc1CNC(=O)c1cc2c(=O)n(C)c3ccccc3c2n1C	-0.615	9.1	4.4	75.1	0.593	-6.7	·	·
CCCCCn1c(=N)n(CC(O)COc2ccccc2OC)c2ccccc21 (configuration not stated)	0.248	-11.6	7.5	53.2	3.08*	-21.1	2.86	11.1
COc1cc2c(=O)nc3n(c2cc1OC)C(c1ccccc1)N=C(N)N3 (configuration not stated)	-1.15	-11.9	2.5	93.9	2.38*	7.4	-16.8	-38.1
CCCCCCc1c(O)c2ccccc2[nH]c1=O	-0.655	-11.0	1.9	116.3	12.7*	-0.7	-10.2	-40.5
CN(C)c1ccc(NC(=O)c2sc(SCC(=O)Nc3nccs3)nc2N)cc1	-0.922	5.0	·	73.5	7.09*	-9.5	-26.5	?
O=S(=O)(NCCc1ccccc1F)c1cccc(S(=O)(=O)N2CCOCC2)c1	-0.322	12.7	7.6	87.8	-1.17	-3.0	·	·
COc1cc2cc(CN(Cc3nnnn3Cc3ccco3)C3CCCCC3)c(=O)[nH]c2cc1OC	0.445	30.3	18.2	111.2	0.0257	0.5	·	·
CCOc1ccc2nc(NC3=NCN(Cc4ccco4)CN3)nc(C)c2c1	-0.0229	22.6	-14.1	99.8	-0.582	-1.5	·	·
CCCOc1ccc(/C(O)=C2/C(=O)C(=O)N(CCN(CC)CC)C2c2ccncc2)cc1 (configuration not stated)	-0.376	-16.0	-3.6	94.8	-1.48	-1.7	·	·
Cc1noc(C)c1CSc1ncnc2ccccc12	-0.303	9.1	9.8	82.9	-0.0182	4.7	·	·
C=CCn1c(=O)c2c(nc3n2CC(C)CN3c2cccc(OC)c2)n(C)c1=O (configuration not stated)	0.256	-5.3	12.9	75.2	1.94*	0.3	-12.7	?
N#CC1=C(O)C(c2ccccc2)n2c1nc(=O)c1ccccc12 (configuration not stated)	-0.129	8.8	-6.1	98.2	0.291	28.6	·	·
O=C(c1ncc[nH]1)c1ccco1	0.127	-23.0	11.6	91.2	3.55*	-31.9	-12	-18.2
Cc1ccc2[nH]c(=O)c(CN(Cc3ccccc3Cl)C(=O)N3CCOCC3)cc2c1	0.443	15.1	-5.6	62.1	2.24*	2.0	-29*	-81.6*
COC(=O)C1=C(NC(=O)c2ccc(C)c(C)c2)CCS1	·	-8.7	19.7	74.2	·	1.5	·	·
CCOc1ccc(C2C=C(c3ccc(C)cc3)Nc3ncnn32)cc1 (configuration not stated)	-0.857	-8.0	3.7	126.5	5.48*	6.6	129*	?
Cc1nccn1-c1cc(C(C)C)c(C#N)c2nc3ccccc3n12	0.362	-25.3	·	130.3	-0.347	28.8	·	·
O=C(CN(Cc1ccco1)C(=O)CNS(=O)(=O)c1ccc(F)cc1)NCCc1ccccc1	-0.958	4.1	1.1	95.7	2.48*	-12.0	?	?
O=C(CN1CCC(n2nnc3cc(F)ccc32)CC1)Nc1ccccc1N1CCOCC1	-0.0668	12.4	8.6	100.0	0.345	-5.9	·	·
SMILES	M1 antag	DUSP1 inh	HEK293 NFkB inh	HER2 expr 66K	M1 agonist	Cdc25B block	M1 agonist conf	M4 ag counter
CCOC(=O)Nc1ccc2c(c1)N(C(=O)OC)c1ccccc1CC2	0.118	1.1	17.4	51.8	-1.04	-2.6	·	·
CC(=O)Nc1cccc(NC(=O)C2CC(=O)N(c3ccc(C)cc3)C2)c1 (configuration not stated)	0.852	-13.4	23.0	98.0	3.12*	-7.5	-19.2	-53.4
Cc1cc(NC(=O)CSc2cn(CCNC(=O)c3ccc(F)cc3)c3ccccc23)no1	-0.436	13.1	14.0	68.4	4.23*	-14.4	-12.3	-14.7
Cc1cc(C)n2nc(SCC(=O)N(C)Cc3ccccc3)nc2n1	1.04	-5.8	6.9	110.7	2.06*	2.1	-17.8	?
Cn1cnnc1Sc1nc2ccccc2nc1NS(=O)(=O)c1ccccc1	-0.0614	30.1	10.3	96.6	-0.0429	-11.6	·	·
O=C(c1ccco1)c1n[nH]nc1-c1ccccc1	0	10.6	18.6	56.6	0.51	-2.1	·	·
Cc1nc2c(c(=O)n1CC1CCCO1)c1nc3ccccc3nc1n2Cc1ccc2c(c1)OCO2 (configuration not stated)	0.234	8.7	·	95.9	-0.716	11.9	·	·
Cc1cccc(C2CC(c3ccc(Br)cc3)Nc3nc(N)nn32)c1 (configuration not stated)	0.18	9.0	·	104.5	-0.796	-14.4	·	·
O=C(C1CCCN(S(=O)(=O)c2cccc3cccnc23)C1)N1CCN(c2ccc(F)cc2)CC1 (configuration not stated)	0.146	13.2	3.1	70.1	2.71*	1.1	?	?
CCC(Oc1ccccc1)C(=O)Nc1ccc(S(=O)(=O)NCC2CCCO2)cc1 (configuration not stated)	-0.713	11.1	7.9	171.9	-2.17*	-0.5	-2.97	-24.7
COc1ccc(Nc2ccnc3ccccc23)cc1	-2.01*	2.7	1.9	153.2	14.4*	3.4	62.9	-20.7
Cc1cccc(OCC(=O)Nc2ccc3c(c2)OCO3)c1C	-0.00385	4.0	7.2	113.2	0.0696	-14.0	·	·
CCCCN(C)Cc1c(O)ccc2c(-c3ccccc3)cc(=O)oc12	-3.83*	-14.1	9.8	101.4	8.16*	-5.1	-2.73	-20.9
CCOC(=O)Cc1csc(NC(=O)COc2ccccc2)n1	-1.02	11.2	16.0	129.5	-1.4	-1.1	·	·
CCCCC1CCC(/C(N)=N/O)CC1 (configuration not stated)	0.884	-9.7	-2.8	111.8	-0.464	-2.1	·	·
COC(=O)c1ccc(OC(=O)c2ccc(OCc3c(C)noc3C)c(OC)c2)cc1	-0.325	25.6	-7.9	184.6	-0.00322	-2.1	·	·
O=[n+]1c2c(n([O-])c3cc(F)c(N4CCCC4)cc31)CCCC2	0.9	13.3	14.3	82.0	188*	-7.1	593*	561*

Bioassay records: PubChem BioAssay, several laboratories
